ChEMBL document CHEMBL1134337, “Behavioral approach to nondyskinetic dopamine antagonists: identification of seroquel” (J Med Chem, 2001)

Experiments:
[1] = molecular target: D(2) dopamine receptor (Rattus norvegicus) (UniProt P61169); test: Binding affinity at dopamine receptor D2 from rat by spiropiperidone displacement.
In short: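 D2 receptor binding was read as % displacement of spiropiperidone, with test compound at 1000 nM unless stated otherwise. IC50 values used at least five concentrations per compound in triplicate. Each value is the mean of two replicate experiments differing by 5% or less.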

Mus musculus [2] = test: Antagonism of apomorphine induced climbing was determined in female swiss -Webster mice after (po) administration of 20 mg/kg; format: functional
In short: (§1)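 Female Swiss-Webster mice (about 20 g) were fasted about 24 h, then given test compound or vehicle ip or po (N = 20 per group). Vehicle was 0.5% w/w hydroxypropylmethylcellulose with 0.1% w/w Tween 80 in water. After 30 min, mice received apomorphine HCl 1.25 mg/kg sc. At 13 min, each mouse was watched for 1 min; score was mean of highest and lowest rung of 27. Groups were compared with vehicle by Student's t-test.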

Mus musculus [3] = test: Antagonism of apomorphine induced climbing was determined in female swiss -Webster mice after (po) administration of 40 mg/kg; format: functional; in short: as §1
Mus musculus [4] = test: Antagonism of apomorphine induced climbing was determined in female swiss -Webster mice after (po) administration of 5 mg/kg; format: functional; in short: as §1
Mus musculus [5] = test: Antagonism of apomorphine induced climbing was determined in female swiss -Webster mice after (p.o.) +SKF525A administration of 10 mg/kg; format: functional; conditions: route oral; in short: as §1
Mus musculus [6] = test: Antagonism of apomorphine induced climbing was determined in female swiss -Webster mice after (p.o.) +SKF525A administration of 2.5 mg/kg; format: functional; conditions: route oral; in short: as §1
Mus musculus [7] = test: Antagonism of apomorphine induced climbing was determined in female swiss -Webster mice after (p.o.) +SKF525A administration of 20 mg/kg; format: functional; conditions: route oral; in short: as §1
Mus musculus [8] = test: Antagonism of apomorphine induced climbing was determined in female swiss -Webster mice after (ip) administration of 10 mg/kg; format: functional; in short: as §1
Mus musculus [9] = test: Antagonism of apomorphine induced climbing was determined in female swiss -Webster mice after (ip) administration of 2.5 mg/kg; format: functional; in short: as §1
Mus musculus [10] = test: Antagonism of apomorphine induced climbing was determined in female swiss -Webster mice after (ip) administration of 20 mg/kg; format: functional; in short: as §1
Mus musculus [11] = test: Antagonism of apomorphine induced climbing was determined in female swiss -Webster mice after (ip) administration of 40 mg/kg; format: functional; in short: as §1
Mus musculus [12] = test: Antagonism of apomorphine induced climbing was determined in female swiss -Webster mice after (ip) administration of 5 mg/kg; format: functional; in short: as §1
Mus musculus [13] = test: Antagonism of apomorphine induced climbing was determined in female swiss -Webster mice after (po) administration of 2.5 mg/kg; format: functional; in short: as §1
Mus musculus [14] = test: Antagonism of apomorphine induced climbing was determined in female swiss -Webster mice after (p.o.) +SKF525A administration of 40 mg/kg; format: functional; conditions: route oral; in short: as §1
Mus musculus [15] = test: Antagonism of apomorphine induced climbing was determined in female swiss -Webster mice after (p.o.) +SKF525A administration of 5 mg/kg; format: functional; conditions: route oral; in short: as §1
Mus musculus [16] = test: Antagonism of apomorphine induced climbing was determined in female swiss -Webster mice after (po) administration of 10 mg/kg; format: functional; in short: as §1
[17] = Number of animals showing dyskinesias was determined in haloperidol sensitized 6 cebus monkeys after (po) administration of 10 mg/kg; format: functional; conditions: dose 20 mg/kg; in the assay text read “20 mg/kg” for “10 mg/kg”
In short: (§2)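 Adult female and male Cebus monkeys sensitized with oral haloperidol 1 mg/kg once per week until dyskinetic reactions occurred. Test drug given orally (2 mL/kg) in 0.5% w/w hydroxypropylmethylcellulose with 0.1% w/w Tween 80 in distilled water, at least 2 weeks between treatments. Two observers watched continuously for 6-7 h, recording reaction type and severity every 30 min. Score is monkeys with dyskinesias/monkeys tested.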

D(2) dopamine receptor = D(2) dopamine receptor (Rattus norvegicus, UniProt P61169); test: Inhibition of spiropiperidone binding at dopamine receptor D2 of rat.
Chain of D(2) dopamine receptor (P61169 whole entry): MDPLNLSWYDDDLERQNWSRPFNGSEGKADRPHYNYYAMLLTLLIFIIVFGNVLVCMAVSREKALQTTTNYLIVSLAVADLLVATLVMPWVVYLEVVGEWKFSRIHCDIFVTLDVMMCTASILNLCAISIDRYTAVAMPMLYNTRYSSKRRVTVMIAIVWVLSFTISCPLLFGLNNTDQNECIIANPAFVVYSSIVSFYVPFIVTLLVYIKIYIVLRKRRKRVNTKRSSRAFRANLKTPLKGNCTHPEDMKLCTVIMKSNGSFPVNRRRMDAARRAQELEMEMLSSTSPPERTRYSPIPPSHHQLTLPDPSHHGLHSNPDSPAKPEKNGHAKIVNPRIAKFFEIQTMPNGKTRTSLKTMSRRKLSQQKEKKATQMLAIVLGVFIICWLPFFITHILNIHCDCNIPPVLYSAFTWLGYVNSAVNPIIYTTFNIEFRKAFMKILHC

Mus musculus [18] = test: Antagonism of apomorphine induced climbing was determined in female swiss -Wbster mice after (ip) administration of 10 mg/kg; format: functional; in short: as §1
Mus musculus [19] = test: Antagonism of apomorphine induced climbing was determined in female swiss -Wbster mice after (ip) administration of 20 mg/kg; format: functional; in short: as §1
Mus musculus [20] = test: Antagonism of apomorphine induced climbing was determined in female swiss -Wbster mice after (ip) administration of 40 mg/kg; format: functional; in short: as §1
Mus musculus [21] = test: Antagonism of apomorphine induced swimming was determined in female swiss -Wbster mice after (ip) administration of 10 mg/kg; format: functional
Mus musculus [22] = test: Antagonism of apomorphine induced swimming was determined in female swiss -Wbster mice after (ip) administration of 20 mg/kg; format: functional
Mus musculus [23] = test: Antagonism of apomorphine induced swimming was determined in female swiss -Wbster mice after (ip) administration of 40 mg/kg; format: functional
[24] = Number of animals showing dyskinesias was determined in haloperidol sensitized cebus monkey after (po) administration of 10 mg/kg; format: functional; in short: as §2
Mus musculus [25] = test: Antagonism of apomorphine induced swimming was determined in female swiss -Webster mice after (ip) administration of 10 mg/kg; format: functional
Mus musculus [26] = test: Antagonism of apomorphine induced swimming was determined in female swiss -Webster mice after (ip) administration of 2.5 mg/kg; format: functional
Mus musculus [27] = test: Antagonism of apomorphine induced swimming was determined in female swiss -Webster mice after (ip) administration of 20 mg/kg; format: functional
Mus musculus [28] = test: Antagonism of apomorphine induced swimming was determined in female swiss -Webster mice after (ip) administration of 40 mg/kg; format: functional
Mus musculus [29] = test: Antagonism of apomorphine induced swimming was determined in female swiss -Webster mice after (ip) administration of 5 mg/kg; format: functional
[30] = Number of animals showing dyskinesias was determined in haloperidol sensitized 2 cebus monkeys after (po) administration of 10 mg/kg; format: functional; in short: as §2
[31] = Number of animals showing dyskinesias was determined in haloperidol sensitized 2 cebus monkeys after (po) administration of 20 mg/kg; format: functional; in short: as §2
[32] = Number of animals showing dyskinesias was determined in haloperidol sensitized 3 cebus monkeys after (po) administration of 10 mg/kg; format: functional; in short: as §2
Mus musculus [33] = test: Antagonism of apomorphine induced swimming was determined in female swiss -Wbster mice after (po) administration of 20 mg/kg; format: functional
Mus musculus [34] = test: Antagonism of apomorphine induced swimming was determined in female swiss -Wbster mice after (po) administration of 40 mg/kg; format: functional
[35] = Number of animals showing dyskinesias was determined in haloperidol sensitized 2 cebus monkeys after (po) administration of 80 mg/kg; format: functional; in short: as §2
[36] = Number of animals showing dyskinesias was determined in haloperidol sensitized 2cebus monkeys after (po) administration of 20 mg/kg; format: functional; in short: as §2
[37] = Number of animals showing dyskinesias was determined in haloperidol sensitized 4 cebus monkeys after (po) administration of 40 mg/kg; format: functional; in short: as §2
Mus musculus [38] = test: Antagonism of apomorphine induced climbing was determined in female swiss -Wbster mice after (ip) administration of 80 mg/kg; format: functional; in short: as §1

Chain of D(2) dopamine receptor (Rattus norvegicus) (P61169 whole entry): as above

Compound `CN1CCN(C2=Nc3ccccc3Oc3ccccc32)CC1` has a % displacement of spiropiperidone [1] of 27%, an Activity (Mus musculus [2]) of 3 and an Activity (Mus musculus [3]) of 3. For the same compound, the Activity (Mus musculus [4]) was 13, the Activity (Mus musculus [5]) was 24 and the Activity (Mus musculus [6]) was 25. The Activity (Mus musculus [7]) was 18, the Activity (Mus musculus [8]) was 2 and the Activity (Mus musculus [9]) was 19. It also gave an Activity (Mus musculus [10]) of 0, an Activity (Mus musculus [11]) of 3 and an Activity (Mus musculus [12]) of 13. For the same compound, the Activity (Mus musculus [13]) was 19, the Activity (Mus musculus [14]) was 19 and the Activity (Mus musculus [15]) was 19. For the same compound, the Activity (Mus musculus [16]) was 10.

With `OCCOCCN1CCN(C2=Nc3ccc(O)cc3Sc3ccccc32)CC1` the No of monkeys [17] was 5, the IC50 (D(2) dopamine receptor) was 166 nM and the Activity (Mus musculus [18]) was 27. The Activity (Mus musculus [19]) was 5, the Activity (Mus musculus [20]) was 0 and the Activity (Mus musculus [21]) was 5. The Activity (Mus musculus [22]) was 17 and the Activity (Mus musculus [23]) was 31.

In the case of `COC(CO)CN1CCN(C2=Nc3ccccc3Sc3ccccc32)CC1` (stereo not drawn), the No of monkeys [24] is reported as 2, the IC50 (D(2) dopamine receptor) is reported as 755 nM and the Activity (Mus musculus [8]) is reported as 8. It also gave an Activity (Mus musculus [9]) of 21, an Activity (Mus musculus [10]) of 2 and an Activity (Mus musculus [11]) of 1. The Activity (Mus musculus [12]) was 19, the Activity (Mus musculus [25]) was 6 and the Activity (Mus musculus [26]) was 0. For the same compound, the Activity (Mus musculus [27]) was 22, the Activity (Mus musculus [28]) was 32 and the Activity (Mus musculus [29]) was 2.

`COCC(CN1CCN(C2=Nc3ccccc3Sc3ccccc32)CC1)OC` (stereo not drawn) gave a No of monkeys [30] of 1, a No of monkeys [31] of 1 and an IC50 (D(2) dopamine receptor) of 795 nM. For the same compound, the Activity (Mus musculus [8]) was 1, the Activity (Mus musculus [9]) was 18 and the Activity (Mus musculus [10]) was 2. For the same compound, the Activity (Mus musculus [11]) was 0, the Activity (Mus musculus [12]) was 5 and the Activity (Mus musculus [25]) was 17. It also gave an Activity (Mus musculus [26]) of 5, an Activity (Mus musculus [27]) of 28 and an Activity (Mus musculus [28]) of 33. For the same compound, the Activity (Mus musculus [29]) was 9.

`OCCN1CCN(C2=Nc3ccccc3Sc3ccccc32)CC1` gave a No of monkeys [32] of 2, an Activity (Mus musculus [8]) of 24 and an Activity (Mus musculus [10]) of 6. It also gave an Activity (Mus musculus [11]) of 1, an Activity (Mus musculus [21]) of 3 and an Activity (Mus musculus [33]) of 18. The Activity (Mus musculus [34]) was 28.

`OCCOCCN1CCN(C2=Nc3cc(F)ccc3Sc3ccccc32)CC1` showed a No of monkeys [35] of 0, a No of monkeys [36] of 0 and a No of monkeys [37] of 0. For the same compound, the % displacement of spiropiperidone [1] was 34%, the Activity (Mus musculus [19]) was 16 and the Activity (Mus musculus [20]) was 14. The Activity (Mus musculus [38]) was 6.
